Measured values: ChEMBL document CHEMBL2163301, “Substrates for efficient fluorometric screening employing the NAD-dependent sirtuin 5 lysine deacylase (KDAC) enzyme” (J Med Chem, 2012)

biological target: NAD-dependent protein deacylase sirtuin-5, mitochondrial (Homo sapiens, UniProt Q9NXA8); test: Inhibition of SIRT5
How it was run: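 Recombinant SIRT5 at 50 ng/well (~30 nM, 50 μL) with succinyllysine AMC substrate and NAD in Tris-Cl pH 8.0/BSA buffer. Inhibitor dilutions were prepared in assay buffer from DMSO stocks. IC50 from nonlinear regression of dose–response, two assays in duplicate.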

Chain of NAD-dependent protein deacylase sirtuin-5, mitochondrial (Q9NXA8 whole entry): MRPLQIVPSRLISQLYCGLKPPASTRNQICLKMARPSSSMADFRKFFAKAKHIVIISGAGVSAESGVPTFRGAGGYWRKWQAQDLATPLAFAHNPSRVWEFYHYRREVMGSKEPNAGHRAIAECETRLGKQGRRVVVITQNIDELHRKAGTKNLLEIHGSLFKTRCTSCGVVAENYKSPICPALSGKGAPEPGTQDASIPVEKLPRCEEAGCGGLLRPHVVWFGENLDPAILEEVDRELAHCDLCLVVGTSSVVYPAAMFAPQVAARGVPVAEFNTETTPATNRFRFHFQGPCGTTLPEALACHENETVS

IC50, > 100 µM:
O=C(O)CCCc1ccccc1
N#C/C(=C\c1ccc(-c2cc(Cl)ccc2Cl)o1)C(=O)Nc1cccc2ncccc12
CC(NC(=O)c1ccccc1/N=C/c1c(O)ccc2ccccc12)c1ccccc1 (centres undefined) [SIRTINOL]
O=C(CCCCCCC(=O)Nc1ccccc1)NO [VORINOSTAT]
